Test results taken from ChEMBL document CHEMBL4011632, “Design, Synthesis, and Evaluation of Thiazolidine-2,4-dione Derivatives as a Novel Class of Glutaminase Inhibitors” (J Med Chem, 2017).

What was measured:
ASPC1 [1] = assay: Anticlonogenic activity against human Aspc-1 cells at 10 uM after 21 days by crystal violet staining based assay relative to control; type: functional; conditions: ASPC1, 504 h
Procedure, shortened: (§1)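 Anchorage-dependent colony formation: AsPC-1 cells seeded at 1000 cells/well in six-well plates and treated with compound. Colony formation is expressed as percent of vehicle treatment. Mean ± SD from at least three independent experiments, each in duplicate.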

[2] = target: T1, Glutaminase kidney isoform, mitochondrial (Homo sapiens, UniProt O94925); assay: Inhibition of recombinant human MCF7 cells derived His-tagged GAC (L123 to S598 residues) expressed in Escherichia coli C41(DE3)pLysS using glutamine as substrate preincubated for 10 mins followed by substrate addition measured after 60 mins by glutamate dehydrogenase coupled enzyme assay
T1 sequence (O94925 whole entry): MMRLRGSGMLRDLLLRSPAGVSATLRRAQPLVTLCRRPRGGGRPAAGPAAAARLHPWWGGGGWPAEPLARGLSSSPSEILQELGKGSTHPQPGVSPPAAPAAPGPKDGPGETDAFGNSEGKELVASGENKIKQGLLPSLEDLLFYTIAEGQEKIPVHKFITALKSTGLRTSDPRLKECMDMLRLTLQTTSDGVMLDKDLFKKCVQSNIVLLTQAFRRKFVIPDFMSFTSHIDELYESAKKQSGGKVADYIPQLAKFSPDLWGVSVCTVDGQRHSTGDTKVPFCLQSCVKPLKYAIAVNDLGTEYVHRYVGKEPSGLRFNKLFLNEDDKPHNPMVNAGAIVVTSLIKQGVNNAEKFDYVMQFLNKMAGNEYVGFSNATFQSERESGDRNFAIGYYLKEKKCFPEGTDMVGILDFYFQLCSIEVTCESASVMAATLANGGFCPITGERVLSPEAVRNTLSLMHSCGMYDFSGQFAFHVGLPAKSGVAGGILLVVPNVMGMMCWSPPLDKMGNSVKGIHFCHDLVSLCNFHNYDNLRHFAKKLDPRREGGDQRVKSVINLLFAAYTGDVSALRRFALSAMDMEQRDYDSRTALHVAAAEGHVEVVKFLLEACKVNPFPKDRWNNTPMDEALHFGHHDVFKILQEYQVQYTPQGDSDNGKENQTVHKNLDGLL
Procedure, shortened: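 Human GAC cloned from MCF7 cDNA into pET28a(+) as a His-tagged construct. Expressed in E. coli C41(DE3)pLysS in Terrific Broth with kanamycin, induced with 1 mM IPTG for 6 h at 25 °C. Purified on Ni2+ resin with 500 mM imidazole elution and exchanged into 50 mM NaH2PO4, 50 mM Tris-HCl pH 8.0, 2 mM DTT, 50% glycerol. Activity measured by two-step glutaminase assay.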

[3] = target: T2, Glutaminase liver isoform, mitochondrial (Homo sapiens, UniProt Q9UI32); assay: Inhibition of recombinant human His-tagged GAB (P56 to V602 residues) expressed in Escherichia coli C41(DE3)pLysS using glutamine as substrate preincubated for 10 mins followed by substrate addition measured after 60 mins by glutamate dehydrogenase coupled enzyme assay
T2 sequence (Q9UI32 whole entry): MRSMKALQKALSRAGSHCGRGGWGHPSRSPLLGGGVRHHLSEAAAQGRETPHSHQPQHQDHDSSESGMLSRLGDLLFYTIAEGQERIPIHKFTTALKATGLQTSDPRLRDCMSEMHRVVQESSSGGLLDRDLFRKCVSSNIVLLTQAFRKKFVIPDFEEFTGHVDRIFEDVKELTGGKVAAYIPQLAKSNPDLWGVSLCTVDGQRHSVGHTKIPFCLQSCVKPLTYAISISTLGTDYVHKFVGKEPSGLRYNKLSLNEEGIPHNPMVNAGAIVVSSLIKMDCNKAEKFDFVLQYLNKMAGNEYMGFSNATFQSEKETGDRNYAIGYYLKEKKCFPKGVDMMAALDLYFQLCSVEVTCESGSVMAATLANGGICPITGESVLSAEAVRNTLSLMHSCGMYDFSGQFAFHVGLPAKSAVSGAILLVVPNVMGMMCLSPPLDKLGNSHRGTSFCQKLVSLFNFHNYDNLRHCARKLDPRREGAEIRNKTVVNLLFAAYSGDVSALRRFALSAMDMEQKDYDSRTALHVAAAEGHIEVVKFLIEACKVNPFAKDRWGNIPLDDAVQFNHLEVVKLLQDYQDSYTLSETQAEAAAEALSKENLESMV

MDA-MB-231 = assay: Growth inhibition of human MDA-MB-231 cells after 72 hrs by MTS assay; type: functional, cell-based; conditions: MDA-MB-231, 72 h
Procedure, shortened: (§2)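 Growth inhibition by MTS viability read-out. Cells seeded in 96-well plates at 4000/well (AsPC-1) or 8500/well (MDA-MB-231). Mean ± SD from at least three independent experiments, each in duplicate.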

Homo sapiens = species on record: Homo sapiens; assay: Selectivity index, ratio of IC50 for recombinant human His-tagged GAB (P56-V602 residues) expressed in Escherichia coli C41(DE3)pLysS to IC50 for recombinant human His-tagged KGA (L123 to L669 residues) expressed in Escherichia coli BL21(DE3)pLysS
[4] = target: T1, Glutaminase kidney isoform, mitochondrial; assay: Inhibition of recombinant human His-tagged KGA (L123 to L669 residues) expressed in Escherichia coli BL21(DE3)pLysS using glutamine substrate preincubated for 10 mins followed by substrate addition measured after 60 mins by glutamate dehydrogenase coupled enzyme assay
ASPC1 [5] = assay: Anticlonogenic activity against human Aspc-1 cells at 2 uM after 21 days by crystal violet staining based assay relative to control; type: functional; conditions: ASPC1, 504 h; procedure, shortened: as §1
ASPC1 [6] = assay: Growth inhibition of human Aspc-1 cells after 72 hrs by MTS assay; type: functional, cell-based; conditions: ASPC1, 72 h; procedure, shortened: as §2

| Structure (SMILES) | IC50 [2] | IC50 [3] | IC50 (MDA-MB-231) | Ratio IC50 (Homo sapiens) | IC50 [4] | IC50 (ASPC1 [6]) | inhibition at 10 µM (ASPC1 [1]) | inhibition at 2 µM (ASPC1 [5]) |
| --- | --- | --- | --- | --- | --- | --- | --- | --- |
| O=C1NC(=O)/C(=C/c2cc(-c3cccs3)n(-c3ccc(Br)cc3)c2-c2cccs2)S1 | 1.27 µM | 3.78 µM | – | 5 | 0.754 µM | – | – | – |
| Cc1cc(/C=C2\SC(=O)NC2=O)c(C)n1-c1ccc(Br)cc1 | 5.37 µM | > 100 µM | – | > 32 | 3.1 µM | – | – | – |
| CCc1cc(-c2ccc(-n3c(C)cc(/C=C4\SC(=O)NC4=O)c3C)cc2OC)ccc1/C=C1\SC(=O)NC1=O | 0.177 µM | 1.19 µM | – | 18 | 0.066 µM | – | – | – |
| CCc1cc(-c2ccc(-n3c(-c4cccs4)cc(/C=C4\SC(=O)NC4=O)c3-c3cccs3)cc2)ccc1/C=C1\SC(=O)NC1=O | 0.391 µM | 1.72 µM | 26.3 µM | 32 | 0.054 µM | 24.8 µM | 89% | 44% |
| CCc1cc(-c2ccc(-n3c(C)cc(/C=C4\SC(=O)NC4=O)c3C)cc2)ccc1/C=C1\SC(=O)NC1=O | 0.087 µM | 1.03 µM | 15.3 µM | 26 | 0.039 µM | 12.5 µM | 59% | 28% |
| O=C1NC(=O)/C(=C/c2cc(-c3ccccc3)n(-c3ccc(Br)cc3)c2-c2ccccc2)S1 | 8.76 µM | 11.8 µM | – | 2.4 | 4.9 µM | – | – | – |

Continued by falling IC50 [2], values first:

| IC50 [2] | IC50 [3] | IC50 (MDA-MB-231) | Ratio IC50 (Homo sapiens) | IC50 [4] | IC50 (ASPC1 [6]) | Structure (SMILES) | inhibition at 10 µM (ASPC1 [1]) | inhibition at 2 µM (ASPC1 [5]) |
| --- | --- | --- | --- | --- | --- | --- | --- | --- |
| 0.76 µM | 5.72 µM | – | 23 | 0.247 µM | – | Cc1cc(/C=C2\SC(=O)NC2=O)c(C)n1-c1ccc(-c2ccc(/C=C3\SC(=O)NC3=O)cc2)c(O)c1 | – | – |
| 0.355 µM | 2.14 µM | – | 8.8 | 0.243 µM | – | COc1cc(-n2c(C)cc(/C=C3\SC(=O)NC3=O)c2C)ccc1-c1ccc(/C=C2\SC(=O)NC2=O)cc1 | – | – |
| 0.217 µM | 1.24 µM | 8.2 µM | 22 | 0.056 µM | 8.8 µM | CCc1cc(-c2ccc(-n3c(-c4ccccc4)cc(/C=C4\SC(=O)NC4=O)c3-c3ccccc3)cc2)ccc1/C=C1\SC(=O)NC1=O | 91% | 51% |
| 0.148 µM | 0.787 µM | 8.9 µM | 16 | 0.048 µM | 12 µM | COc1cc(-n2c(-c3ccccc3)cc(/C=C3\SC(=O)NC3=O)c2-c2ccccc2)ccc1-c1ccc(/C=C2\SC(=O)NC2=O)cc1 | 95% | 90% |
| 0.092 µM | 1.19 µM | – | 20 | 0.059 µM | – | CCc1cc(-c2ccc(-n3c(C)cc(/C=C4\SC(=O)NC4=O)c3C)cc2C#N)ccc1/C=C1\SC(=O)NC1=O | – | – |
| 0.053 µM | 0.269 µM | 10.6 µM | 7.7 | 0.035 µM | 11.9 µM | COc1cc(-n2c(-c3cccs3)cc(/C=C3\SC(=O)NC3=O)c2-c2cccs2)ccc1-c1ccc(/C=C2\SC(=O)NC2=O)cc1 | 95% | 89% |
